# Assay results taken from publication PMC3652433 (MedChemComm, 2013).
# Key:
# [1] = molecular target: hMOR (Homo sapiens, UniProt P35372); format: cell-based; conditions: hMOR-CHO cells with Gqi5; data not shown
# [2] = molecular target: CCR5 (Homo sapiens, UniProt P51681); assay: Ca2+ flux assay in Gqi5 transfected CCR5-MOLT-4 cells; format: cell-based; conditions: for Potency decrease in RANTES induced Ca2+ flux inhibition compared to maraviroc: relative to maraviroc
# [3] = tested on: HIV-1SF162; format: cell-based; conditions: human astrocytes
# In short: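 Human astrocytes infected with R5 HIV-1SF162; infection assessed by a luciferase-based read-out of relative Tat protein expression at 18 h post-infection. Dose–response was run per compound first. Fixed levels: test compound 100 nM, CCR5 antagonist reference 100 nM, opioid antagonist reference 1.5 μM. Values are […] ± SEM of three independent experiments; statistics vs uninfected control cells.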
# [4] = tested on: astroglial cells; assay: Viability of astroglial cells, dual fluorescence labeling with AOPI; format: cell-based, human; conditions: 100 nM, data not shown
# [5] = molecular target: CCR5 (Macaca mulatta, UniProt P61813); assay: CCR5 competitive radioligand binding assay; design: species or system rhesus macaque; conditions: relative to maraviroc
# [6] = 100 nM, R5 HIV-1SF162, 18 h post-infection
# Sequence of CCR5 (Homo sapiens, UniProt P51681) (P51681 whole entry): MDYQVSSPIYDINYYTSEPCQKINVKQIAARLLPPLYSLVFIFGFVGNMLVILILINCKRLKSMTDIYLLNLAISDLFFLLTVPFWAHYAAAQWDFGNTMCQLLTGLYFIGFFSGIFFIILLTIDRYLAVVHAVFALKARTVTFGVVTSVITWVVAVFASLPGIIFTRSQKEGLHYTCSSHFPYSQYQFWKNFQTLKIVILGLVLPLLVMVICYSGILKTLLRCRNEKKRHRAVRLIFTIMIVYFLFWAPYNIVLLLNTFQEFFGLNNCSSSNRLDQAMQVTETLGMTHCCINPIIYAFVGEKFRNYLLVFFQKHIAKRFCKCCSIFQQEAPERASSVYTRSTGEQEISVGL
# Sequence of hMOR (P35372 whole entry): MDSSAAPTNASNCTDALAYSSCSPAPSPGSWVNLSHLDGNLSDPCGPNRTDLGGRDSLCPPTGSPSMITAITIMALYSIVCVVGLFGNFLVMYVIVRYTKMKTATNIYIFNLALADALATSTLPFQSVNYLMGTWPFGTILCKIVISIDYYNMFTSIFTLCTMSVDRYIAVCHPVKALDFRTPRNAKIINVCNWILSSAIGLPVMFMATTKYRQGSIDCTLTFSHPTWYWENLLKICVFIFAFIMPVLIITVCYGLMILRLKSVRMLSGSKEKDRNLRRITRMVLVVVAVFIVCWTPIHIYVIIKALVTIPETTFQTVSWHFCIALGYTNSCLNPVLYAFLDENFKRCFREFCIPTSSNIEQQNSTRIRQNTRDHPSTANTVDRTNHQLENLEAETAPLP
Molecule,MOR agonism in Ca2+ mobilization assay [1],Potency decrease in RANTES induced Ca2+ flux inhibition compared to maraviroc [2],"Effect on viral entry / Tat expression [3, 6]",also measured
Cc1nnc(C(C)C)n1C1CC2CCC(C1)N2CC[C@H](NC(=O)C1CCC(F)(F)CC1)c1ccc(NC(=O)COCC(=O)NCCCCCCCNC(=O)COCC(=O)N[C@@H]2CC[C@@]3(O)[C@H]4Cc5ccc(O)c6c5[C@@]3(CCN4CC3CC3)[C@H]2O6)cc1 (some centres unmarked) [compound 1],No agonism was observed,approximately 60 fold,significantly effective in inhibiting viral entry,"CCR5 agonism in Ca2+ assay ([2]; CCR5-MOLT-4 cells with Gqi5, data not shown): no CCR5 agonism was detected; Decrease in Tat expression compared to maraviroc alone ([3]; 100 nM, vs maraviroc 100 nM): at least a two-fold decrease in Tat expression; Effect on viability of astroglial cells [4]: did not affect the viability of astroglial cells"
CNC(=O)COCC(=O)NCCCCCCCNC(=O)COCC(=O)Nc1ccc([C@H](CCN2C3CCC2CC(n2c(C)nnc2C(C)C)C3)NC(=O)C2CCC(F)(F)CC2)cc1 (some centres unmarked) [compound 3],–,~300 fold,–,–
Cc1nnc(C(C)C)n1C1CC2CCC(C1)N2CC[C@H](NC(=O)C1CCC(F)(F)CC1)c1ccc(N)cc1 (some centres unmarked) [compound 4],–,–,–,Decrease in CCR5 binding affinity compared to maraviroc [5]: approximately 65 fold
"O=C1CC[C@@]2(O)[C@H]3Cc4ccc(O)c5c4[C@@]2(CCN3CC2CC2)[C@H]1O5 [naltrexone, reference compound]",–,–,–,"Effect on Tat production ([3]; 1.5 μM, R5 HIV-1SF162, 18 h post-infection): did not show significant effect on Tat production"
CNC(=O)COCC(=O)NCCCCCCCNC(=O)COCC(=O)N[C@@H]1CC[C@@]2(O)[C@H]3Cc4ccc(O)c5c4[C@@]2(CCN3CC2CC2)[C@H]1O5 [compound 2],No agonism was observed,–,–,–
maraviroc [reference compound],–,–,considerably inhibited viral entry,–
